Experiment [1] relates to Staphylococcus aureus. The experiment can be described thus: Inhibition of penicillin-resistant Staphylococcus aureus PBP2a assessed as residual activity at 1 mM incubated for 4 hrs prior to prior to fluoresceyl-ampicillin labelling measured after 20 mins by SDS-PAGE analysis.
Experiment [2] has as its target T1, D-alanyl-D-alanine carboxypeptidase (Actinomadura sp. R39, UniProt P39045). The experiment can be described thus: Binding affinity to Actinomadura sp. R39 PBP.
The target of experiment [3] is T2, Penicillin-binding protein 2X (Streptococcus pneumoniae R6) (UniProt P59676).
T2 sequence (whole entry): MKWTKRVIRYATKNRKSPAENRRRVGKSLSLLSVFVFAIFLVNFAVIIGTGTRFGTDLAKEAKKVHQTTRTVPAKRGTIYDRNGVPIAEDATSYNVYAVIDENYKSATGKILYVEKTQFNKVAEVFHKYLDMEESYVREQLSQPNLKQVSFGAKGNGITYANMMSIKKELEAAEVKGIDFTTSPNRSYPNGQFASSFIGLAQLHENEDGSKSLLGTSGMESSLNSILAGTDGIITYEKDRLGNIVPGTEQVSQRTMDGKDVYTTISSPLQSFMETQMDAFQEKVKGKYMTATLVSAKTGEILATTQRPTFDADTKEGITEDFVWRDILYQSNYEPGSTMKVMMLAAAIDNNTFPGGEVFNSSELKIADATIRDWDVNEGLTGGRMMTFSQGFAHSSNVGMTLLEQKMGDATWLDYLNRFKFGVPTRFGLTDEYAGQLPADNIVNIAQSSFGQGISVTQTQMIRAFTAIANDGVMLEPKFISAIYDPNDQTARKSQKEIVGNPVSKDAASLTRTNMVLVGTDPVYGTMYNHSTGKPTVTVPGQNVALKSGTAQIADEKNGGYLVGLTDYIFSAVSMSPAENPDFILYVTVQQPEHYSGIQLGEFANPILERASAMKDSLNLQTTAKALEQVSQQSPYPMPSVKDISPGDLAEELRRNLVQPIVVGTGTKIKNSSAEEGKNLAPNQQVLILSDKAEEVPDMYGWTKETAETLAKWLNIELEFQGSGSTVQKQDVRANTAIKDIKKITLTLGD
The experiment can be described thus: Inhibition of penicillin-sensitive Streptococcus pneumoniae R6 PBP2x using S2d as substrate assessed as residual activity at 1 mM incubated for 60 mins prior to substrate addition by DTNB-based spectrophotometry. A digest of the protocol: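 S. pneumoniae PBP2x-R6, 0.09 µM, pre-incubated with inhibitor in 10 mM sodium phosphate pH 7.0 with 0.01 mg/mL BSA, 60 min, 25 °C; 1% DMF final. S2d (1 mM) plus DTNB (1 mM) then added; residual activity taken from initial hydrolysis rate at 412 nm, corrected for spontaneous hydrolysis; triplicates, six no-inhibitor controls per plate.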

Experiment [4] addresses T3, Penicillin-binding protein 2x (Streptococcus pneumoniae serotype 4 (strain ATCC BAA-334 / TIGR4)) (UniProt P14677).
T3 sequence (whole entry): T2 sequence (whole entry) with M385T
Nature of the experiment: Inhibition of penicillin-resistant Streptococcus pneumoniae 5204 PBP2x using S2d as substrate assessed as residual activity at 1 mM incubated for 4 hrs prior to substrate addition by DNTB-based spectrophotometry in the presence of triton X 100.

The subject of experiment [5] is Streptococcus pneumoniae. Nature of the experiment: Inhibition of Streptococcus pneumoniae PBP1b using PATP thioester as substrate assessed as residual activity at 1 mM incubated for 60 mins prior to substrate addition by DNTB-based spectrophotometry in the presence of triton X 100. A digest of the protocol:
(§1)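 Assay B: S. pneumoniae PBP1b (0.2 µM) pre-incubated with inhibitor 60 min at 25 °C in 10 mM sodium phosphate pH 7.0, 100 mM D-alanine, 0.01 mg/mL BSA, 0.01% Triton X-100. Residual activity from initial rates of PATP thioester (5 mM) hydrolysis with DTNB (1.0 mM); IC50 by non-linear regression of residual activity across concentrations.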

Experiment [6] concerns the target D-alanyl-D-alanine carboxypeptidase (Actinomadura sp. R39) (UniProt P39045). Nature of the experiment: Inhibition of Actinomadura sp. R39 PBP using S2d as substrate assessed as residual activity at 1 mM incubated for 60 mins prior to substrate addition by DTNB-based spectrophotometry. The procedure, abridged:
(§2)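 R39 (Actinomadura, prepared per Granier), 3.5 nM, pre-incubated with inhibitor 60 min at 25 °C in 10 mM sodium phosphate pH 7.2, 100 mM NaCl, 100 mM D-alanine, 0.01 mg/mL BSA; inhibitors from DMF stock, 1% DMF final. Residual activity from initial rate of S2d (1 mM) hydrolysis with DTNB (1 mM), read at 412 nm, corrected for spontaneous hydrolysis; triplicates, uninhibited control six replicates per plate.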

Experiment [7] relates to Enterococcus faecium. The experiment can be described thus: Inhibition of penicillin-resistant Enterococcus faecium PBP5fm assessed as residual activity at 1 mM incubated for 4 hrs prior to prior to fluoresceyl-ampicillin labelling measured after 20 mins by SDS-PAGE analysis.
The target in experiment [8] is T1, D-alanyl-D-alanine carboxypeptidase. The experiment can be described thus: Inhibition of Actinomadura sp. R39 PBP using S2d as substrate incubated for 60 mins prior to substrate addition by DTNB-based spectrophotometry. The procedure, abridged: (§3)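 PBP purified per earlier method. Pre-incubation: enzyme with inhibitor (DMF stock, 1% DMF final) at 25 °C for 60 min. Buffer for R39 (3.5 nM): 10 mM sodium phosphate pH 7.2, 100 mM NaCl, 100 mM D-alanine, 0.01 mg/mL BSA. Buffer for PBP2xR6: 10 mM sodium phosphate pH 7.0, 0.01 mg/mL BSA. S2d (1 mM) and DTNB (1 mM) then added. Initial hydrolysis rate read at 412 nm. Triplicates. IC50 by non-linear regression of residual activity over a concentration range, with 0.01% Triton X-100.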

The target in experiment [9] is T3, Penicillin-binding protein 2x (Streptococcus pneumoniae serotype 4 (strain ATCC BAA-334 / TIGR4)). Nature of the experiment: Inhibition of penicillin-resistant Streptococcus pneumoniae 5204 PBP2x using S2d as substrate assessed as residual activity at 1 mM incubated for 4 hrs prior to substrate addition by DNTB-based spectrophotometry.
The test system of experiment [10] is Streptococcus pneumoniae. The experiment can be described thus: Inhibition of Streptococcus pneumoniae PBP1b assessed as residual activity at 1mM incubated for 60 mins prior to fluoresceyl-ampicillin labelling measured after 20 mins by SDS-PAGE analysis in the presence of triton X 100. A digest of the protocol: (§4)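 Assay A: purified S. pneumoniae PBP1b (0.7 µM) pre-incubated with inhibitor in 10 mM sodium phosphate pH 7.0, 60 min, 25 °C, 0.01% Triton X-100. Remaining active enzyme labelled with fluoresceyl-ampicillin (10 µM), 20 min; reaction stopped, run on SDS-PAGE, fluorescence of the band quantified as residual activity.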

The nature of experiment [11]: Inhibition of Streptococcus pneumoniae PBP1b incubated for 60 mins prior to fluoresceyl-ampicillin labelling measured after 20 mins by SDS-PAGE analysis in the presence of triton X 100. A digest of the protocol: as §4
Experiment [12] is described as follows: Inhibition of Streptococcus pneumoniae PBP1b using PATP thioester as substrate incubated for 60 mins prior to substrate addition by DNTB-based spectrophotometry in the presence of triton X 100. A digest of the protocol: as §1
Experiment [13] concerns Streptococcus pneumoniae. Nature of the experiment: Inhibition of Streptococcus pneumoniae PBP1b assessed as residual activity at 100 uM incubated for 60 mins prior to fluoresceyl-ampicillin labelling measured after 20 mins by SDS-PAGE analysis in the presence of triton X 100. A digest of the protocol: as §4
In experiment [14] the test system is Streptococcus pneumoniae. Nature of the experiment: Inhibition of Streptococcus pneumoniae PBP1b using PATP thioester as substrate assessed as residual activity at 100 uM incubated for 60 mins prior to substrate addition by DNTB-based spectrophotometry in the presence of triton X 100. A digest of the protocol:
as §1

The target in experiment [15] is T4, Penicillin-binding protein 2X (Streptococcus pneumoniae R6, UniProt P59676).
T4 sequence (P59676 whole entry): T2 sequence (whole entry)
The experiment can be described thus: Inhibition of penicillin-sensitive Streptococcus pneumoniae R6 PBP2x using S2d as substrate incubated for 60 mins prior to substrate addition by DTNB-based spectrophotometry. The procedure, abridged:
as §3

For experiment [16], the system named is Streptococcus pneumoniae. The experiment can be described thus: Inhibition of Streptococcus pneumoniae PBP1b using PATP thioester as substrate assessed as residual activity at 1 mM incubated for 60 mins prior to substrate addition by DNTB-based spectrophotometry. A digest of the protocol: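 PBP1b (0.2 µM) pre-incubated with inhibitor for 60 min at 25 °C in 10 mM sodium phosphate pH 7.0, 100 mM D-alanine, 0.01 mg/mL BSA. PATP thioester (5 mM) and DTNB (1.0 mM) then added. Residual activity derived from initial hydrolysis rates against no-inhibitor controls.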

The target in experiment [17] is T2, Penicillin-binding protein 2X (Streptococcus pneumoniae R6). The experiment can be described thus: Inhibition of penicillin-sensitive Streptococcus pneumoniae R6 PBP2x using S2d as substrate assessed as residual activity at 1 mM incubated for 60 mins prior to substrate addition by DTNB-based spectrophotometry in presence of triton X 100. A digest of the protocol:
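PBP2xR6 (0.09 µM) pre-incubated with inhibitor for 60 min at 25 °C in 10 mM sodium phosphate pH 7.0, 0.01 mg/mL BSA, with 0.01% Triton X-100. 1% DMF final. S2d (1 mM) and DTNB (1 mM) then added. Initial hydrolysis rate read at 412 nm. Triplicates. Uninhibited activity from six replicates per plate.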

Experiment [18] has as its target D-alanyl-D-alanine carboxypeptidase (Actinomadura sp. R39) (UniProt P39045). The experiment can be described thus: Inhibition of Actinomadura sp. R39 PBP using S2d as substrate assessed as residual activity at 1 mM incubated for 60 mins prior to substrate addition by DTNB-based spectrophotometry in presence of triton X 100. The procedure, abridged:
as §2

Changes are numbered by the printed parent chain.

9 compounds from ChEMBL document CHEMBL2034818, “Synthesis and evaluation of boronic acids as inhibitors of Penicillin Binding Proteins of classes A, B and C” (Bioorg Med Chem, 2012) can be followed below.

Chain of D-alanyl-D-alanine carboxypeptidase (Actinomadura sp. R39) (P39045 whole entry): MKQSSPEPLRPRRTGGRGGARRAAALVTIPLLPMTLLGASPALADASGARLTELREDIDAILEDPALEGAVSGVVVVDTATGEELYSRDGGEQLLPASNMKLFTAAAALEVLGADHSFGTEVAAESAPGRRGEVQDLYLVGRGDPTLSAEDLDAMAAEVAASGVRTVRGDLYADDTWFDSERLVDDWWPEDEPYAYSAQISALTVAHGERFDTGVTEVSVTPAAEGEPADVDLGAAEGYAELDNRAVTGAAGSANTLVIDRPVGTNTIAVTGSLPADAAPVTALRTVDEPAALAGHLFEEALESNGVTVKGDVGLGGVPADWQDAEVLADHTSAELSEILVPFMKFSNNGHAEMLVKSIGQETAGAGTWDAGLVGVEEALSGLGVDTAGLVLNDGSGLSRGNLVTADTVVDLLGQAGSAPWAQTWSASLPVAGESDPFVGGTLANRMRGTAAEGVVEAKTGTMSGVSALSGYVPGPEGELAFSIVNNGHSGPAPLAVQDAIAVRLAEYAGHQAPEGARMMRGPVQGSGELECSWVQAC
T1 sequence (P39045 whole entry): as above

As to `O=C(Cc1ccccc1)NCB(O)O`, the Activity in [1] was 90%; in [3], 57%; in [4], 97%; in experiment [5] it was 56%; in experiment [6], 29%; in experiment [7], 83%. The compound also had a Ki in experiment [2] of 125 µM. The same compound displayed an IC50 in experiment [8] of 320 µM.
For the compound `COc1cccc(C(=O)NCB(O)O)c1`, the Activity in experiment [9] amounted to 101%; in experiment [1], 91%; in [10] it was 23%; in experiment [3], 55%; in experiment [6], 50%; in [7], 89%. For the same compound, the IC50 in experiment [11] worked out at 79 µM.
`CC(=O)NCB(O)O`: the Activity in [9] was found to be 97%; in experiment [3] it was 100%; in [5] it was 87%; in experiment [6] it was 74%.
Regarding `Cc1ccccc1C(=O)NCB(O)O`, in [12], the IC50 turned out to be 18 µM. The Activity in experiment [9] was 105%; in experiment [13] it was 27%; in experiment [1] it was 88%; in [3], 70%; in experiment [6] it was 45%; in experiment [7], 85%.
Consider `O=C(CCc1ccccc1)NCB(O)O`, for which the Activity was determined as 99% in experiment [9]; 95% in experiment [13]; 83% in experiment [1]; 0% in experiment [10]; 71% in [3]; 51% in [6]. In addition, the Activity in [7] was 79%.
Regarding `COc1ccccc1C(=O)NCB(O)O`, the Activity in experiment [9] worked out at 99%; in experiment [14] it was 67%; in experiment [3], 86%; in experiment [5], 1%; in experiment [6], 43%.
Take `COc1cccc(OC)c1C(=O)NCB(O)O`: the concentration for half-maximal inhibition (IC50) was over 1000 µM in experiment [12], 278 µM in [15] and 1.3 µM in [8]. Further, the Activity in experiment [9] turned out to be 100%; in experiment [3] it was 26%; in [16] it was 67%; in [6], 0%. The affinity in [2] corresponds to a Ki of 1.5 µM.
As for `O=C(NCB(O)O)c1ccccc1Cl`, the Activity worked out at 81% in [1]; 20% in experiment [14]; 70% in experiment [4]; 31% in experiment [17]; 97% in experiment [7]; 15% in [18]. Moreover, the concentration for half-maximal inhibition (IC50) in experiment [15] stood at 262 µM; in experiment [8], 85 µM. For the same compound, in experiment [2], the Ki is 42 µM.
On to `O=C(NCB(O)O)c1c(F)cccc1F`, for which the IC50 in experiment [12] is 7 µM; in experiment [15], 906 µM; in experiment [8], 35 µM. The Activity worked out at 91% in experiment [1]; 7% in [14]; 40% in experiment [3]; 86% in experiment [4]; 6% in [6]; 88% in experiment [7].
